The source made the active and inactive calls. The rule behind the calls is not given here.
How the values were obtained:
[1] = test system: B16-F10; assay: Induction of apoptosis in mouse B16F10 cells assessed as necrotic cells at IC50 after 72 hrs by annexin V-FITC/propidium iodide staining-based FACS analysis (reference value: 4.0 +/- 0.6%); assay type: functional
[2] = test system: B16-F10; assay: Induction of apoptosis in mouse B16F10 cells assessed as total apoptotic cells at IC50 after 72 hrs by annexin V-FITC/propidium iodide staining-based FACS analysis (reference value: 13.7 +/- 2.7%); assay type: functional
[3] = test system: B16-F10; assay: Cytotoxicity against mouse B16F10 cells after 72 hrs by MTT assay; assay type: functional, cell-based; conditions: B16-F10, 72 h
How it was run: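 B16F10 cells (DMEM, 2 mM glutamine, 10% heat-inactivated FCS, penicillin/streptomycin; subconfluent) seeded at 11·10^3 per well and exposed to 0–80 µg/mL for 72 h. Compounds were diluted from a 10 mg/mL stock in 50% DMSO/PBS. MTT 0.5 mg/mL for 2 h, formazan dissolved in DMSO, absorbance at 550 nm. Viability is relative to untreated controls; IC50 from four assays of six replicates, mean ± S.E.M.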

[4] = target: Protease (Human immunodeficiency virus 1, UniProt Q9YQ12); assay: Inhibition of HIV1 recombinant protease expressed in Escherichia coli using Abz-Ala-Arg-Val-Nle-Tyr(NO2)-Glu-Ala-Nle-NH2 as substrate by FRET assay
[5] = test system: B16-F10; assay: Induction of apoptosis in mouse B16F10 cells assessed as late apoptotic cells at 2 X IC50 after 72 hrs by annexin V-FITC/propidium iodide staining-based FACS analysis (reference value: 9.8 +/- 2.2%); assay type: functional
[6] = test system: B16-F10; assay: Induction of apoptosis in mouse B16F10 cells assessed as normal cells at IC50 after 72 hrs by annexin V-FITC/propidium iodide staining-based FACS analysis (reference value: 77.9 +/- 1.5%); assay type: functional
[7] = test system: B16-F10; assay: Induction of apoptosis in mouse B16F10 cells assessed as normal cells at 2 X IC50 after 72 hrs by annexin V-FITC/propidium iodide staining-based FACS analysis (reference value: 77.9 +/- 1.5%); assay type: functional
[8] = test system: B16-F10; assay: Induction of apoptosis in mouse B16F10 cells assessed as total apoptotic cells at 2 X IC50 after 72 hrs by annexin V-FITC/propidium iodide staining-based FACS analysis (reference value: 13.7 +/- 2.7%); assay type: functional
[9] = test system: B16-F10; assay: Induction of apoptosis in mouse B16F10 cells assessed as late apoptotic cells at IC50 after 72 hrs by annexin V-FITC/propidium iodide staining-based FACS analysis (reference value: 9.8 +/- 2.2%); assay type: functional
[10] = test system: B16-F10; assay: Induction of apoptosis in mouse B16F10 cells assessed as necrotic cells at 2 X IC50 after 72 hrs by annexin V-FITC/propidium iodide staining-based FACS analysis (reference value: 4.0 +/- 0.6%); assay type: functional
[11] = test system: B16-F10; assay: Induction of ROS generation in mouse B16F10 cells at IC50 to 2 X IC50 after 72 hrs by rhodamine123/propidium iodide staining-based FACS analysis; assay type: functional, cell-based
How it was run: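 B16F10 cells, 11·10^4 per well, treated 72 h at IC50 or 2×IC50, then given fresh medium with dihydrorhodamine 123 at a final 5 µg/mL for 30 min. Cells washed, resuspended in PBS and read by flow cytometry for Rh123 and PI fluorescence (excitation 500 nm, emission 536 nm). Rh123+ cells scored ROS-positive regardless of PI. Three experiments in duplicate, mean ± S.E.M.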

[12] = test system: B16-F10; assay: Induction of apoptosis in mouse B16F10 cells assessed as early apoptotic cells at 2 X IC50 after 72 hrs by annexin V-FITC/propidium iodide staining-based FACS analysis (reference value: 3.9 +/- 0.4%); assay type: functional
[13] = test system: B16-F10; assay: Induction of apoptosis in mouse B16F10 cells assessed as early apoptotic cells at IC50 after 72 hrs by annexin V-FITC/propidium iodide staining-based FACS analysis (reference value: 3.9 +/- 0.4%); assay type: functional

Chain of Protease (Q9YQ12 whole entry): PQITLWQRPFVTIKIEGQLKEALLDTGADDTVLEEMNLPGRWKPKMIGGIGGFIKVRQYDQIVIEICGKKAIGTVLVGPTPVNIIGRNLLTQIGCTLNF

SMILES | Activity [1] | Activity [2] | IC50 [3] | IC50 [4] | Activity [5] | Activity [6] | Activity [7] | Activity [8] | Activity [9] | Activity [10] | Activity [11] | Activity [12] | Activity [13]
CC1(C)CC[C@]2(C(=O)OCc3ccccc3)CC[C@]3(C)C(=CC[C@@H]4[C@@]5(C)C[C@@H](OC(=O)c6ccccc6C(=O)O)[C@H](O)C(C)(C)[C@@H]5CC[C@]43C)[C@@H]2C1 | 2.5% | 64.7% | 73.2 µM | 0.8 µM | 46.2% | 32.8% | 2.9% | 89.7% | 22.5% | 7.5% | inactive | 43.6% | 42.2%
CCC(=O)O[C@H]1CC[C@]2(C)[C@H]3CC=C4[C@@H]5CC(C)(C)CC[C@]5(C(=O)O)CC[C@@]4(C)[C@]3(C)CC[C@H]2C1(C)C | 1.3% | 74.4% | 161 µM |  | 16.5% | 24.3% | 37.2% | 60.8% | 27.4% | 2% | Active | 44.3% | 47%
CC1(C)CC[C@]2(C(=O)OCc3ccccc3)CC[C@]3(C)C(=CC[C@@H]4[C@@]5(C)CC[C@H](OC(=O)c6ccccc6C(=O)O)C(C)(C)[C@@H]5CC[C@]43C)[C@@H]2C1 | 1.5% | 94.6% | 26.8 µM | 0.4 µM | 28.5% | 3.9% | 3.7% | 95.4% | 30.3% | 1% | inactive | 66.9% | 64.3%
CC1(C)CC[C@]2(C(=O)OCc3ccccc3)CC[C@]3(C)C(=CC[C@@H]4[C@@]5(C)C[C@@H](OC(=O)CCCC(=O)O)[C@H](O)C(C)(C)[C@@H]5CC[C@]43C)[C@@H]2C1 | 1.6% | 25.2% | 63.2 µM |  | 19.8% | 73.3% | 20.2% | 78.9% | 14.6% | 0.9% | Active | 59.1% | 10.6%
CC(=O)O[C@@H]1C[C@]2(C)[C@H]3CC=C4[C@@H]5CC(C)(C)CC[C@]5(C(=O)OCc5ccccc5)CC[C@@]4(C)[C@]3(C)CC[C@H]2C(C)(C)[C@H]1O | 1.2% | 86% | 39.6 µM |  | 27.1% | 12.9% | 1.1% | 98.4% | 20% | 0.6% | Active | 71.3% | 66%
CCCCCC(=O)O[C@@H]1C[C@]2(C)[C@H]3CC=C4[C@@H]5CC(C)(C)CC[C@]5(C(=O)O)CC[C@@]4(C)[C@]3(C)CC[C@H]2C(C)(C)[C@H]1O | 3.9% | 61.4% | 34.6 µM | 124 µM | 17.5% | 34.8% | 18.9% | 80.2% | 19% | 1.1% | Active | 62.7% | 42.4%
CC1(C)CC[C@]2(C(=O)OCc3ccccc3)CC[C@]3(C)C(=CC[C@@H]4[C@@]5(C)CC[C@H](OC(=O)CCC(=O)O)C(C)(C)[C@@H]5CC[C@]43C)[C@@H]2C1 | 11.1% | 72.1% | 23.2 µM |  | 17.6% | 16.9% | 7.7% | 91.6% | 55.5% | 0.7% | inactive | 74% | 16.6%
CC(=O)O[C@H]1CC[C@]2(C)[C@H]3CC=C4[C@@H]5CC(C)(C)CC[C@]5(C(=O)O)CC[C@@]4(C)[C@]3(C)CC[C@H]2C1(C)C [ACETYL OLEANOLIC ACID] | 5.8% | 54.7% | 64.7 µM | 3.4 µM | 33.4% | 39.5% | 46.3% | 48% | 40.3% | 5.7% | Active | 14.6% | 14.4%
CC1(C)CC[C@]2(C(=O)O)CC[C@]3(C)C(=CC[C@@H]4[C@@]5(C)CC[C@H](OC(=O)c6ccccc6)C(C)(C)[C@@H]5CC[C@]43C)[C@@H]2C1 | 3.8% | 51.6% | 162 µM |  | 50.5% | 44.6% | 31.6% | 60% | 37.6% | 8.5% | Active | 9.5% | 14%
CCCC(=O)O[C@@H]1C[C@]2(C)[C@H]3CC=C4[C@@H]5CC(C)(C)CC[C@]5(C(=O)O)CC[C@@]4(C)[C@]3(C)CC[C@H]2C(C)(C)[C@H]1O | 1.2% | 77.7% | 107 µM |  | 30% | 21% | 10.2% | 83% | 22.1% | 6.8% | Active | 53% | 55.6%
CC(=O)O[C@@H]1C[C@]2(C)[C@H]3CC=C4[C@@H]5CC(C)(C)CC[C@]5(C(=O)O)CC[C@@]4(C)[C@]3(C)CC[C@H]2C(C)(C)[C@H]1OC(C)=O | 7.1% | 61.6% | 44.1 µM |  | 59.3% | 31.4% | 9.7% | 88.9% | 52.9% | 1.5% | Active | 29.6% | 8.7%
CC1(C)CC[C@]2(C(=O)OCc3ccccc3)CC[C@]3(C)C(=CC[C@@H]4[C@@]5(C)CC[C@H](OC(=O)CCCC(=O)O)C(C)(C)[C@@H]5CC[C@]43C)[C@@H]2C1 | 15.9% | 58.4% | 29.9 µM |  | 24.6% | 25.8% | 8.1% | 90.4% | 37.9% | 1.6% | inactive | 65.8% | 20.6%

From ChEMBL document CHEMBL3124882, “Semi-synthesis of acylated triterpenes from olive-oil industry wastes for the development of anticancer and anti-HIV agents” (Eur J Med Chem, 2014)
